KDM4C inh = inhibitors of human demethylase GASC-1 KDM4C. Q9H3R0. GST-KDM4C 2-372, H3K9me3 peptide, LANCE TR-FRET. inhibition, % at 12.5 µM. 96,000 compounds, 0.15% hits. AID 720574;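 active = mean replicate inhibition above about 25%, with at least 55% of replicates also reaching it, limit read from the data, passing the limit was not always enough; inconclusive = only one of those two conditions met; inactive = neither condition met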
Target sequence (Q9H3R0 2-372 limits assumed): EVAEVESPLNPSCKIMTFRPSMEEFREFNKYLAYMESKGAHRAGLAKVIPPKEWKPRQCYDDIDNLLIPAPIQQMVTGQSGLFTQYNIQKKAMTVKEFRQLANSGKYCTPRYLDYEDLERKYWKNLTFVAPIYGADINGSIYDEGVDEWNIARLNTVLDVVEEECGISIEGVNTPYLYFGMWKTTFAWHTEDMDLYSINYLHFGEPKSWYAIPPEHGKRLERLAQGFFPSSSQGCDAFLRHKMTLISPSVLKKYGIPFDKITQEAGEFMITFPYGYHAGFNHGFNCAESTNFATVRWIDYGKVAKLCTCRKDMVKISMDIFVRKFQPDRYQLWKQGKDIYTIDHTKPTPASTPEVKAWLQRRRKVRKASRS
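Material: N-terminal GST-fused human GASC-1 (KDM4C) fragment, residues 2-372. Input: 10 nM enzyme. Incubation: enzyme reaction 30 min, then detection 60 min, both room temperature. Doses: one test concentration per compound. Read-out basis: inhibition from TR-FRET ratio decrease. Detection: LANCE TR-FRET, excitation 340 nm, emissions 618 and 671 nm.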
IDH1 mut inh = IDH1 R132H (human) inhibition. O75874. IDH1 R132H reductase, diaphorase/resazurin fluorescence, 60 min. inhibition, % at 10 µM. 70,000 compounds, 0.18% hits. AID 624101; in the data active = inhibition above about 34%; inconclusive = no clear call, values can overlap the other calls; inactive = below about 11%
T cruzi growth-1 = T. cruzi proliferation inhibition. T. cruzi beta-gal in NIH3T3, GalScreen luminescence, 90 h. inhibition, % at 8.34 µM. 77,000 compounds, 5.9% hits. AID 624255;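 active = mean inhibition above about 93%, with at least 55% of replicates each passing it, limit read from the data, passing the limit was not always enough; inconclusive = only one of those two conditions holds; inactive = neither condition holds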
T cruzi growth-2 = inhibitors of T. cruzi proliferation; shares compounds with T cruzi growth-1; T. cruzi beta-gal in NIH3T3, GalScreen luminescence, 90 h; inhibition, % at 8.35 µM; 5,600 compounds, 72% hits;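 active = mean replicate inhibition above about 95% and at least 55% of replicates individually reaching it, limit read from the data; inconclusive = only one of the two criteria is met; inactive = neither criterion is met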
T cruzi growth-3 = Trypanosoma cruzi proliferation inhibition. shares compounds with T cruzi growth-1. T. cruzi beta-gal in NIH3T3, GalScreen luminescence, 90 h. inhibition, % at 2.09 µM. 5,600 compounds, 21% hits. AID 651740;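 active = mean inhibition above about 95%, with at least 55% of replicates also reaching it, limit read from the data; inconclusive = meets just one of the two conditions; inactive = meets neither condition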
NIH3T3 tox = NIH/3T3 (mouse) viability loss. shares compounds with T cruzi growth-1. NIH/3T3 viability, CellTiter-Glo ATP luminescence, 90 h. cytotoxicity (signal decrease), % at 8.35 µM. 5,600 compounds, 14% hits;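 active = mean signal decrease across replicates above about 35% based on untreated-well scatter, with enough replicates individually passing, limit read from the data; inconclusive = no rule stated though some were filed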
NIH3T3 tox 2 = NIH/3T3 (mouse) viability loss; inhibition, % at 24.9 µM; 5,600 compounds, 56% hits; shares compounds with T cruzi growth-1; NIH/3T3 viability, CellTiter-Glo ATP luminescence, 90 h;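 active = mean loss of cell viability signal at or above a set limit, and enough replicates individually reaching it; inconclusive = meets only the mean limit or only the replicate share; inactive = meets neither condition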
Numbers stand for hits; - = inactive; ? = inconclusive; . = no result shown. This is one part of a sample in which hits are shown more often than they occur.

SMILES	KDM4C inh	IDH1 mut inh	T cruzi growth-1	T cruzi growth-2	T cruzi growth-3	NIH3T3 tox	NIH3T3 tox 2
C[C@@H]1CN([C@H](C)CO)S(=O)(=O)c2ccc(C#CC(C)(C)O)cc2O[C@H]1CN(C)C(=O)C1CC1	-	.	104.6	-	-	-	42.4
CC(=O)c1ccc(NC(=O)CN(C)S(=O)(=O)c2ccc(C)cc2)cc1	.	-	.	.	.	.	.
C[C@H](CO)N1C[C@H](C)[C@H](CN(C)Cc2ccc(Oc3ccccc3)cc2)Oc2c(NC(=O)Nc3ccc(F)cc3)cccc2C1=O	-	-	-	.	.	.	.
C[C@@H]1CN([C@H](C)CO)C(=O)c2cc(NS(=O)(=O)c3ccc(Cl)cc3)ccc2O[C@@H](C)CCCCO[C@@H]1CN(C)C(=O)c1ccncc1	-	.	-	.	.	.	.
C[C@H](NC(=O)C[C@@H]1C[C@H]2c3cc(NC(=O)Nc4ccc(C(F)(F)F)cc4)ccc3O[C@H]2[C@@H](CO)O1)c1ccccc1	-	-	-	.	.	.	.
C[C@@H]1CCCCO[C@@H](CN(C)C(=O)CCC(F)(F)F)[C@@H](C)CN([C@H](C)CO)C(=O)c2cc(NS(=O)(=O)c3ccccc3)ccc2O1	-	-	-	.	.	.	.
COc1ccc(S(=O)(=O)Nc2ccc3c(c2)OC[C@@H](C)N(Cc2cc(F)ccc2F)C[C@@H](C)[C@H](OC)CN(C)C3=O)cc1	-	-	122	110	-	-	-
COc1ccccc1NC(=O)N[C@H]1C=C[C@@H](CC(=O)NCc2ccc(Cl)c(Cl)c2)O[C@H]1CO	-	-	-	.	.	.	.
CC(C)CC#Cc1ccc2c(c1)O[C@H](CN(C)C(=O)c1ccccc1F)[C@@H](C)CN([C@H](C)CO)S2(=O)=O	-	-	87.5	103.0	-	-	97.3
COc1ccc(NC(=O)N(C)C[C@@H]2OCCCC[C@@H](C)Oc3ccc(NC(=O)Nc4ccc(C(F)(F)F)cc4)cc3C(=O)N([C@@H](C)CO)C[C@H]2C)cc1	-	-	-	.	.	.	.
CC=Cc1ccc2n(c1=O)C[C@@H]1[C@@H](CO)[C@H](C(=O)N3CCc4ccccc4C3)[C@H]2N1Cc1ccccc1 (mixture of isomers)	-	.	-	.	.	.	.
C[C@H](CO)N1C[C@H](C)[C@H](CN(C)Cc2ccccc2F)Oc2ncc(C#CCN(C)C)cc2C1=O	-	-	-	.	.	.	.
C[C@H]1CN([C@@H](C)CO)S(=O)(=O)c2ccc(-c3ccc(F)cc3)cc2O[C@@H]1CN(C)C(=O)Nc1ccc(F)cc1	-	.	119	103	-	-	58
COc1ccc(NC(=O)N(C)C[C@@H]2Oc3c(NS(=O)(=O)c4ccc(Cl)cc4)cccc3C(=O)N([C@H](C)CO)C[C@@H]2C)cc1	-	.	-	.	.	.	.
COc1ccc(S(=O)(=O)N2CC[C@@H]3[C@@H](CO)Nc4ccc(C5=CCCCC5)cc4[C@@H]32)cc1	-	.	.	.	.	.	.
N#C[C@@H]1[C@H](c2ccc(C#Cc3ccc(F)cc3)cc2)[C@@H](CO)N1c1nc(-c2ccccc2)cs1	-	.	-	.	.	.	.
C[C@H](CO)N1C[C@H](C)[C@@H](CN(C)C(=O)Nc2ccc(F)cc2)Oc2ccc(NC(=O)C3CC3)cc2CC1=O	-	-	-	.	.	.	.
CCCC#Cc1ccc([C@H]2[C@@H](C#N)N(C(=O)CN3CCOCC3)[C@H]2CO)cc1	-	.	98.1	103.1	-	-	?
COc1ccc(S(=O)(=O)N[C@H]2C=C[C@H](CC(=O)N3CCN(c4ccccc4)CC3)O[C@H]2CO)cc1	-	-	-	.	.	.	.
CS(=O)(=O)Nc1ccc2c(c1)[C@H]1C[C@@H](CC(=O)NCc3ccncc3)O[C@@H](CO)[C@H]1O2	-	-	107	-	-	-	-
C[C@H](O)C#Cc1ccc2c(c1)O[C@@H](CN(C)Cc1ccccc1)[C@H](C)CN([C@H](C)CO)S2(=O)=O	.	.	-	.	.	.	.
C[C@@H]1CN([C@H](C)CO)C(=O)c2cc(C#Cc3ccccc3)cnc2O[C@H]1CN(C)C(=O)c1ccccn1	-	-	111	101	-	-	30
C[C@H](CO)N1C[C@H](C)[C@@H](CN(C)S(=O)(=O)c2cccc(F)c2)Oc2ncc(C#CC3CC3)cc2C1=O	-	.	-	.	.	.	.
C[C@@H]1CCCCO[C@@H](CN(C)S(=O)(=O)c2ccc(F)cc2)[C@@H](C)CN([C@H](C)CO)C(=O)c2cc(NC(=O)Nc3ccc(F)cc3)ccc2O1	-	-	-	.	.	.	.
CCC(=O)N(C)C[C@@H]1Oc2cc(C#CCC(C)C)ccc2S(=O)(=O)N([C@@H](C)CO)C[C@@H]1C	-	-	-	.	.	.	.
SMILES	KDM4C inh	IDH1 mut inh	T cruzi growth-1	T cruzi growth-2	T cruzi growth-3	NIH3T3 tox	NIH3T3 tox 2
COc1ccc(NC(=O)Nc2ccc3c(c2)C(=O)N([C@H](C)CO)C[C@H](C)[C@@H](CN(C)C(=O)Nc2ccc(C(F)(F)F)cc2)OCCCC[C@H](C)O3)cc1	-	-	?	112	107	-	-
COc1ccc(C#Cc2ccc3c(c2)[C@@H]2[C@@H](CCN2C(=O)c2ccccc2F)[C@@H](CO)N3)cc1	-	.	106	102	-	-	-
CC(C)CC#Cc1ccc2c(c1)O[C@H](CN(C)C(=O)C1CC1)[C@H](C)CN([C@H](C)CO)S2(=O)=O	-	.	-	.	.	.	.
COc1ccc(S(=O)(=O)Nc2cccc3c2O[C@@H](CN(C)Cc2ccc(C(=O)Nc4ccccc4N)cc2)[C@H](C)CN([C@H](C)CO)C3=O)cc1	-	.	.	.	.	.	.
COCC#Cc1ccc([C@H]2[C@@H](CO)N3CCCCN(Cc4ccncc4)C[C@H]23)cc1	-	.	108.5	105.6	-	-	-
COc1ccc(S(=O)(=O)N(C)C[C@H]2OCCCC[C@H](C)Oc3ccc(NC(=O)Nc4ccc5c(c4)OCO5)cc3C(=O)N([C@H](C)CO)C[C@H]2C)cc1	-	-	-	.	.	.	.
Cc1ccc(S(=O)(=O)NCCSc2nnc(Nc3ccccc3)s2)cc1	.	-	.	.	.	.	.
COc1ccc(C2CC(=O)Oc3cc(O)cc(O)c32)cc1 (stereo not given)	.	-	.	.	.	.	.
CO[C@H](CN(C)C(=O)Nc1ccc(F)cc1)[C@H](C)CN(Cc1ccccc1Cl)[C@H](C)CO	-	-	-	.	.	.	.
CCS(=O)(=O)N1[C@H](CO)[C@H](c2ccc(C#Cc3ccccc3F)cc2)[C@@H]1C#N	-	-	-	.	.	.	.
CNC[C@@H]1OCCCC[C@H](C)Oc2ccc(NC(=O)Nc3ccc(C(F)(F)F)cc3)cc2C(=O)N([C@@H](C)CO)C[C@@H]1C	-	-	-	.	.	.	.
CN1C(=O)c2cc(NC(=O)c3cccc(Cl)c3)ccc2OC[C@H]2O[C@@H](CC(=O)NC3CCCCC3)CC[C@@H]21	-	.	.	.	.	.	.

Bioassay records as filed in PubChem BioAssay.
